Data on four compounds can be found in ChEMBL document CHEMBL3272249, “Esters of N-tert-butylarterenol. Long-acting new bronchodilators with reduced cardiac effects” (J Med Chem, 1976).

Some results are limits rather than exact numbers.

The test system of series [1] is Canis familiaris. In words: Cardiotoxicity in spontaneously respiring dog assessed as degree of increase in heart rate at 200 mg/kg, iv relative to control. Further details: dose 200 mg/kg, route intravenous. To be noted: in vivo. The class given is toxicity, organism-based, Canis lupus familiaris. The method in brief: (§1)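 Anesthetized, spontaneously respiring dogs. Heart rate was taken from a lead II EKG, and blood pressure from the right femoral artery by transducer. The increase in heart rate (beats/min) was scored on a graded scale with more than 4 dogs per dose, and its duration was recorded. Drugs were dissolved fresh in distilled water, diluted in physiological saline and kept on ice.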

The test system of series [2] is Canis familiaris. In words: Cardiotoxicity in spontaneously respiring dog assessed as time of increase in heart rate at 200 mg/kg, iv relative to control. Also noted: dose 200 mg/kg, route intravenous. To be noted: in vivo. The class given is toxicity, organism-based, Canis lupus familiaris. The method in brief: as §1
Series [3] relates to Canis familiaris. In words: Bronchodilator activity in dog assessed as time of inhibition of carbachol or histamine-induced bronchoconstriction at 200 mg/kg, iv relative to control. The class given is functional, Canis lupus familiaris. The procedure, abridged:
(§2)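 Dog airway model: anesthetized, cannulated via a nonbreathing valve, with airway pressure changes recorded after iv carbachol (2–4 μg/kg) or histamine diphosphate (20–50 μg/kg) challenge, each agonist in different animals. Compounds were given iv, intraduodenally or intratracheally from fresh aqueous stocks diluted in saline. Duration (h) of inhibition of induced bronchoconstriction was followed, and the two agonist datasets were pooled.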

For series [4], the system named is Canis familiaris. In words: Bronchodilator activity in dog assessed as time of inhibition of carbachol or histamine-induced bronchoconstriction at 100 to 200 mg/kg, id relative to control. The class given is functional, Canis lupus familiaris. To be noted: dose mg/kg 100-200; route intraduodenal. The procedure, abridged: as §2
The subject of series [5] is Canis familiaris. In words: Bronchodilator activity in dog assessed as time of inhibition of carbachol or histamine-induced bronchoconstriction at 430 to 860 mg/kg, it relative to control. To be noted: dose mg/kg 430-860; route endotracheal. The class given is functional, Canis lupus familiaris. The method in brief:
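Anesthetized dogs with an airway cannula and a nonbreathing valve. Bronchoconstriction was induced by iv carbachol (2–4 μg/kg) or histamine diphosphate (20–50 μg/kg) and read as change in airway pressure by transducer. Each compound was tested against both agonists in different dogs, and the results were combined and averaged. Effect is % inhibition of control constriction, with at least three dogs per dose. Drugs were dissolved fresh in distilled water, diluted in saline and kept on ice.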

Series [6] deals with Canis familiaris. In words: Bronchodilator activity in dog assessed as degree of inhibition of carbachol or histamine-induced bronchoconstriction at 200 mg/kg, iv relative to control. The class given is functional. To be noted: Canis lupus familiaris. The procedure, abridged:
(§3)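 Anesthetized dogs, trachea cannulated with a nonbreathing valve. Bronchoconstriction induced by iv carbachol (2–4 μg/kg) or histamine diphosphate (20–50 μg/kg) in separate animals, and airway pressure recorded by transducer. Drug stocks were made fresh in distilled water, diluted in saline and kept on ice. Read-out was percent inhibition of control constriction, averaged over at least three dogs per dose at the higher dose. Carbachol and histamine data were combined.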

Series [7] has as its system Canis familiaris. In words: Bronchodilator activity in dog assessed as degree of inhibition of carbachol or histamine-induced bronchoconstriction at 100 to 200 mg/kg, id relative to control. The class given is functional, Canis lupus familiaris. To be noted: dose mg/kg 100-200; route intraduodenal. The method in brief: as §3
The subject of series [8] is Canis familiaris. In words: Bronchodilator activity in dog assessed as degree of inhibition of carbachol or histamine-induced bronchoconstriction at 430 to 860 mg/kg, it relative to control. The class given is functional, Canis lupus familiaris. To be noted: dose mg/kg 430-860; route endotracheal. The procedure, abridged:
as §3

The subject of series [9] is Canis familiaris. In words: Cardiotoxicity in spontaneously respiring dog assessed as degree of increase in heart rate at 100 to 200 mg/kg, iv relative to control. Further details: dose 100-200 mg/kg, route intravenous. To be noted: in vivo. The class given is toxicity, organism-based, Canis lupus familiaris. The method in brief:
as §1

The subject of series [10] is Canis familiaris. In words: Cardiotoxicity in spontaneously respiring dog assessed as time of increase in heart rate at 100 to 200 mg/kg, iv relative to control. The class given is toxicity, organism-based, Canis lupus familiaris. Further details: dose 100-200 mg/kg, route intravenous. To be noted: in vivo. The method in brief:
as §1

In series [11] the test system is Canis familiaris. In words: Bronchodilator activity in dog assessed as time of inhibition of carbachol or histamine-induced bronchoconstriction at 100 to 200 mg/kg, iv relative to control. The class given is functional, Canis lupus familiaris. To be noted: dose mg/kg 100-200. The procedure, abridged: as §2
Series [12] concerns Canis familiaris. In words: Bronchodilator activity in dog assessed as degree of inhibition of carbachol or histamine-induced bronchoconstriction at 100 to 200 mg/kg, iv relative to control. The class given is functional, Canis lupus familiaris. To be noted: dose mg/kg 100-200. The procedure, abridged: as §3
The test system of series [13] is Canis familiaris. In words: Cardiotoxicity in spontaneously respiring dog assessed as degree of increase in heart rate at 30 to 60 mg/kg, iv relative to control. Also noted: dose 30-60 mg/kg, route intravenous. To be noted: in vivo. The class given is toxicity, organism-based, Canis lupus familiaris. The procedure, abridged: as §1
In series [14] the test system is Canis familiaris. In words: Cardiotoxicity in spontaneously respiring dog assessed as degree of increase in heart rate at 2000 to 2700 mg/kg, it relative to control. Also noted: dose 2000-2700 mg/kg, route endotracheal. To be noted: in vivo, inhaled_or_intranasal. The class given is toxicity, organism-based, Canis lupus familiaris. The method in brief: as §1
Series [15] concerns Canis familiaris. In words: Cardiotoxicity in spontaneously respiring dog assessed as time of increase in heart rate at 2000 to 2700 mg/kg, it relative to control. Also noted: dose 2000-2700 mg/kg, route endotracheal. The class given is toxicity, organism-based, Canis lupus familiaris. To be noted: in vivo, inhaled_or_intranasal. The method in brief: as §1
Series [16] deals with Canis familiaris. In words: Bronchodilator activity in dog assessed as time of inhibition of carbachol or histamine-induced bronchoconstriction at 30 to 60 mg/kg, iv relative to control. To be noted: dose mg/kg 30-60. The class given is functional, Canis lupus familiaris. The procedure, abridged: as §2
Series [17] has as its system Canis familiaris. In words: Bronchodilator activity in dog assessed as time of inhibition of carbachol or histamine-induced bronchoconstriction at 2000 to 2700 mg/kg, it relative to control. The class given is functional, Canis lupus familiaris. To be noted: dose mg/kg 2000-2700; route endotracheal. The procedure, abridged:
as §2

Series [18] has as its system Canis familiaris. In words: Bronchodilator activity in dog assessed as degree of inhibition of carbachol or histamine-induced bronchoconstriction at 30 to 60 mg/kg, iv relative to control. The class given is functional, Canis lupus familiaris. To be noted: dose mg/kg 30-60. The procedure, abridged: as §3
Series [19] deals with Canis familiaris. In words: Bronchodilator activity in dog assessed as degree of inhibition of carbachol or histamine-induced bronchoconstriction at 2000 to 2700 mg/kg, it relative to control. To be noted: dose mg/kg 2000-2700; route endotracheal. The class given is functional, Canis lupus familiaris. The procedure, abridged:
as §3

Series [20] has as its system Canis familiaris. In words: Bronchodilator activity in dog assessed as time of inhibition of carbachol or histamine-induced bronchoconstriction at 300 to 1200 mg/kg, it relative to control. The class given is functional, Canis lupus familiaris. To be noted: dose mg/kg 300-1200; route endotracheal. The method in brief: as §2
Series [21] deals with Canis familiaris. In words: Bronchodilator activity in dog assessed as time of inhibition of carbachol or histamine-induced bronchoconstriction at 140 to 280 mg/kg, iv relative to control. The class given is functional, Canis lupus familiaris. To be noted: dose mg/kg 140-280. The procedure, abridged:
as §2

The test system of series [22] is Canis familiaris. In words: Bronchodilator activity in dog assessed as time of inhibition of carbachol or histamine-induced bronchoconstriction at 140 mg/kg, id relative to control. To be noted: route intraduodenal. The class given is functional, Canis lupus familiaris. The procedure, abridged: as §2
The test system of series [23] is Canis familiaris. In words: Bronchodilator activity in dog assessed as degree of inhibition of carbachol or histamine-induced bronchoconstriction at 300 to 1200 mg/kg, it relative to control. The class given is functional, Canis lupus familiaris. To be noted: dose mg/kg 300-1200; route endotracheal. The procedure, abridged:
as §3

Series [24] deals with Canis familiaris. In words: Bronchodilator activity in dog assessed as degree of inhibition of carbachol or histamine-induced bronchoconstriction at 140 to 280 mg/kg, iv relative to control. The class given is functional, Canis lupus familiaris. To be noted: dose mg/kg 140-280. The method in brief:
as §3

The subject of series [25] is Canis familiaris. In words: Bronchodilator activity in dog assessed as degree of inhibition of carbachol or histamine-induced bronchoconstriction at 140 mg/kg, id relative to control. To be noted: Canis lupus familiaris, route intraduodenal. The class given is functional. The procedure, abridged:
as §3

As to `CC(C)(C)CC(=O)Oc1ccc([C@@H](O)CNC(C)(C)C)cc1OC(=O)CC(C)(C)C.Cl`, the Activity in the series with Canis familiaris [1] amounted to 20%. The Time with Canis familiaris [2] is under 1 h; with Canis familiaris [3], over 4 h; in the series on Canis familiaris [4], under 5 h; in the series on Canis familiaris [5], under 3 h. Besides, the inhibition in vivo – broadly, the change of the read-out against control, counted positive when it falls – at 200 mg/kg with Canis familiaris [6] was over 70%. Moreover, the results for the “inhibition (INH)” value with Canis familiaris [7] and with Canis familiaris [8] were 45% and 20%, respectively.
Regarding `CC(C)(C)NC[C@H](O)c1ccc(OC(=O)C2CCCCC2)c(OC(=O)C2CCCCC2)c1.Cl`, the Activity with Canis familiaris [9] turned out to be 20%. The figures for the Time with Canis familiaris [10] and in the series with Canis familiaris [11] were under 3 h and under 5 h, respectively. Moreover, the “inhibition (INH)” value in the series with Canis familiaris [12] was found to be 45%.
With `CC(C)(C)NC[C@H](O)c1ccc(OC(=O)c2ccccc2)c(OC(=O)c2ccccc2)c1.Cl`, the figures for the Activity in the series with Canis familiaris [13] and with Canis familiaris [14] were 40% and 20%, respectively. Further, the Time was 1 h with Canis familiaris [15], under 4 h with Canis familiaris [16] and 4 h in the series on Canis familiaris [17]. Moreover, the “inhibition (INH)” value was 45% in the series on Canis familiaris [18] and over 70% in the series with Canis familiaris [19].
Regarding `CS(=O)(=O)O.Cc1cccc(C(=O)Oc2ccc([C@@H](O)CNC(C)(C)C)cc2OC(=O)c2cccc(C)c2)c1`, the Time is under 4 h with Canis familiaris [20], over 3 h in the series with Canis familiaris [21] and 2 h with Canis familiaris [22]. Further, the “inhibition (INH)” value in the series with Canis familiaris [23] is given as 45%; in the series on Canis familiaris [24], over 70%. In the series on Canis familiaris [25], the inhibition in vivo at 140 mg/kg was found to be 45%.
